Measured values: ChEMBL document CHEMBL1137724, “2-Azetidinone derivatives: design, synthesis and evaluation of cholesterol absorption inhibitors” (2009)

What was measured:
Hamster [1] = experiment: Hypocholesterolemic effect in high cholesterol-fed hamster assessed as reduction in plasma total cholesterol at 50 mg/kg, po for 7 days; type: functional, Cricetinae; set-up: scale not given: the % may be the effect or the level left
Method in brief: (§1)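 Blood was collected at sacrifice on the last dosing day for lipid analysis. Plasma total cholesterol and HDL-C were measured by a commercial kit using a modified cholesterol oxidase method.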

Hamster [2] = experiment: Hypocholesterolemic effect in high cholesterol-fed hamster assessed as increase in HDL-cholesterol at 50 mg/kg, po for 7 days; type: functional, Cricetinae; method in brief: as §1

| SMILES | Activity (Hamster [1]) [%] | Activity (Hamster [2]) [%] | Activity (Hamster [1]; 50 mg/kg) [%] | Activity (Hamster [2]; 50 mg/kg) [%] |
| --- | --- | --- | --- | --- |
| COc1ccc(N2C(=O)[C@H](CCC(O)(c3ccc(F)cc3)c3ccc(F)cc3)[C@H]2c2cc3c(cc2Br)OCO3)cc1 | 19.8 | 31.8 |  |  |
| COc1ccc([C@@H]2[C@@H](CCC(=O)Nc3ccc(C)cc3)C(=O)N2c2ccc(OC)cc2)cc1 |  |  | 28.1 | 21.7 |
| COc1ccc([C@@H]2[C@@H](CCC(O)(c3ccccc3)c3ccccc3)C(=O)N2c2ccccc2C)cc1 | 34.8 | 14.5 |  |  |
| Cc1ccccc1N1C(=O)[C@H](CCC(O)(c2ccc(F)cc2)c2ccc(F)cc2)[C@H]1c1ccc2c(c1)OCO2 | 10.4 | 24.8 |  |  |
| COc1ccc([C@@H]2[C@@H](CCC(=O)Nc3ccc(C)cc3)C(=O)N2c2ccccc2)cc1 |  |  |  | 22.1 |
| COc1ccc([C@@H]2[C@@H](CCC(=O)Nc3ccc(Cl)cc3)C(=O)N2c2ccc(C)cc2)cc1 | 31.6 | 13.7 |  |  |
| COc1ccc([C@@H]2[C@@H](CCC(=O)Nc3ccc(C)cc3)C(=O)N2c2ccc(OC)cc2)cc1 (relative stereo) |  |  | 20.9 | 12.4 |
| COc1ccc([C@H]2[C@H](CCC(=O)Nc3ccc(Cl)cc3)C(=O)N2c2ccc(C)cc2)cc1 (relative stereo) | 26.3 | 17.8 |  |  |
| COc1ccc([C@@H]2[C@@H](CCC(O)(c3ccccc3)c3ccccc3)C(=O)N2c2ccc(F)cc2)cc1 (relative stereo) | 16.3 | 35 |  |  |
| COc1ccc([C@@H]2[C@@H](CCC(=O)Nc3ccc(Cl)cc3)C(=O)N2c2ccc(OC)cc2)cc1 (relative stereo) | 16.3 | 20.1 |  |  |
| COc1ccc([C@@H]2[C@@H](CCC(O)(c3ccc(F)cc3)c3ccc(F)cc3)C(=O)N2c2ccc(Br)cc2)cc1 (relative stereo) | 11.2 | 32.9 |  |  |
| COc1ccc([C@@H]2[C@@H](CCC(=O)Nc3ccc(C)cc3)C(=O)N2c2ccccc2)cc1 (relative stereo) |  |  |  | 13.9 |
| COc1ccc([C@@H]2[C@@H](CCC(=O)Nc3ccc(C)cc3)C(=O)N2c2ccc(C)cc2)cc1 (relative stereo) | 18.7 | 23.9 |  |  |
| O=C1[C@H](CCC(O)(c2ccccc2)c2ccccc2)[C@@H](c2ccc3c(c2)OCO3)N1c1ccc(Cl)cc1 (relative stereo) | 28.7 | 11.4 |  |  |
| O=C1[C@H](CC[C@H](O)c2ccc(F)cc2)[C@@H](c2ccc(O)cc2)N1c1ccc(F)cc1 [EZETIMIBE] | 48.7 | 37.3 |  |  |
